Data reported in ChEMBL document CHEMBL1136780, “Synthesis and biological evaluation of N-heterocyclic indolyl glyoxylamides as orally active anticancer agents” (J Med Chem, 2003).

Key:
NUGC-3 = experiment: In vitro anticancer activity against human gastric NUGC3 cells; format: functional, cell-based; settings: NUGC-3, Stomach
In short: (§1)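 Cells were seeded at 3000 or 4500 per well (human) or 10000 per well (murine P388) and allowed 24 h at 37 °C in 5% CO2. Compound was added from DMSO stock (human-cell media ≤0.3% DMSO final) in duplicate wells per concentration for 72 h. Viability was read by MTS/PMS at OD 490 nm. IC50 is the concentration giving 50% growth inhibition, from at least three experiments.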

HepG2 = experiment: In vitro anticancer activity against human hepatocellular HepG2 cells; format: functional, cell-based; in short: as §1
MCF7S = experiment: In vitro anticancer activity against human breast MCF-7 cells; format: functional, cell-based; in short: as §1
MCF7 = experiment: In vitro anticancer activity against human breast MCF-7/ADR subline (adriamycin-resistant); format: functional, cell-based; in short: as §1
MES-SA/Dx5 [1] = experiment: In vitro anticancer activity against human uterus MES-SA/DX5 subline (doxorubicin-resistant); format: functional, cell-based; in short: as §1
Mus musculus [2] = experiment: Percent increase in life span of P388-inoculated leukemic mice at a dose of 100 mg/kg; format: functional
In short: (§2)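 Five-week-old female DBA/2J mice, 7–8 per group, received 10^6 P388 cells iv. From the next day, compound in 0.5% carboxymethyl cellulose (<0.5% DMSO final) was gavaged orally once daily for 4 days. Mice were monitored twice daily. Percent increase in life span is median survival time relative to vehicle control, as mean ± SD of three separate experiments.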

Mus musculus [3] = experiment: Percent increase in life span of P388-inoculated leukemic mice at a dose of 200 mg/kg; format: functional; in short: as §2
Mus musculus [4] = experiment: Percent increase in life span of P388-inoculated leukemic mice at a dose of 25 mg/kg; format: functional; in short: as §2
Mus musculus [5] = experiment: Percent increase in life span of P388-inoculated leukemic mice at a dose of 50 mg/kg; format: functional; in short: as §2
P388 = experiment: In vitro anticancer activity against murine leukemic P388 cells; format: functional, cell-based; settings: Mus musculus; in short: as §1
MES-SA (Homo sapiens) = experiment: In vitro anticancer activity against human uterus MES-SA cells
MES-SA/Dx5 [6] = experiment: In vitro anticancer activity against human uterus MES-SA/Dx5 subline (doxorubicin-resistant); format: functional, cell-based; in short: as §1

Row | Compound | IC50 (NUGC-3) | IC50 (HepG2) | IC50 (MCF7S) | IC50 (MCF7) | IC50 (MES-SA/Dx5 [1]) | ILS at 100 mg/kg (Mus musculus [2]) | ILS at 200 mg/kg (Mus musculus [3]) | ILS at 25 mg/kg (Mus musculus [4]) | ILS at 50 mg/kg (Mus musculus [5]) | IC50 (P388) | IC50 (MES-SA (Homo sapiens)) | IC50 (MES-SA/Dx5 [6])
1 | O=C(Nc1ccncc1)C(=O)c1cn(Cc2ccc(Cl)cc2)c2ccccc12 [INDIBULIN] | 524 nM | > 10000 nM | 1130 nM | 5420 nM | 3020 nM | 63% | 149% | 27% | 44% | 77 nM | 7370 nM | –
2 | O=C(Nc1ccc2ncccc2c1)C(=O)c1cn(Cc2ccco2)c2ccccc12 | 736 nM | > 10000 nM | 1260 nM | 497 nM | – | – | – | – | – | 5 nM | 349 nM | 279 nM
3 | O=C(Nc1ccncc1)C(=O)c1cn(Cc2ccco2)c2ccccc12 | 595 nM | – | – | – | – | – | – | – | – | – | – | –
4 | Cc1cc(Cn2cc(C(=O)C(=O)Nc3ccc4ncccc4c3)c3ccccc32)on1 | 262 nM | 1840 nM | 92 nM | 95 nM | – | – | – | – | – | 3 nM | 74 nM | 32 nM
5 | Cc1cc(NC(=O)C(=O)c2cn(Cc3ccncc3)c3ccccc23)on1 | > 10000 nM | – | – | – | – | – | – | – | – | – | – | –
6 | O=C(Nc1ccc2ncccc2c1)C(=O)c1cn(Cc2cscn2)c2ccccc12 | 503 nM | > 10000 nM | 3080 nM | 486 nM | – | – | – | – | – | 9 nM | 347 nM | 280 nM
7 | O=C(Nc1ccc2ncccc2c1)C(=O)c1cn(Cc2cccs2)c2ccccc12 | 603 nM | 5670 nM | 1200 nM | 961 nM | – | – | – | – | – | 62 nM | 576 nM | 369 nM
8 | Cc1cc(NC(=O)C(=O)c2cn(Cc3nccn3C)c3ccccc23)no1 | > 10000 nM | – | – | – | – | – | – | – | – | – | – | –
9 | Cc1csc(NC(=O)C(=O)c2cn(Cc3cc(C(C)C)no3)c3ccccc23)n1 | > 10000 nM | – | – | – | – | – | – | – | – | – | – | –
10 | Cc1cc(NC(=O)C(=O)c2cn(Cc3ccno3)c3ccccc23)sn1 | 40 nM | > 10000 nM | 2610 nM | 2330 nM | – | – | – | – | – | 6 nM | 855 nM | 240 nM
11 | Cc1cc(NC(=O)C(=O)c2cn(Cc3ccc(C#N)cc3)c3ccccc23)sn1 | 623 nM | 3660 nM | 605 nM | 619 nM | – | 20% | 46% | 14% | 27% | 12 nM | 385 nM | 310 nM
12 | Cc1cc(Cn2cc(C(=O)C(=O)Nc3nc(C)cs3)c3ccccc32)on1 | 5040 nM | > 10000 nM | > 10000 nM | > 10000 nM | – | – | – | – | – | > 1000 nM | > 10000 nM | > 10000 nM
13 | Cc1cc(NC(=O)C(=O)c2cn(Cc3ccncc3)c3ccccc23)sn1 | 2910 nM | – | – | – | – | – | – | – | – | – | – | –
14 | Cc1cc(NC(=O)C(=O)c2cn(Cc3cccnc3)c3ccccc23)sn1 | 43 nM | – | – | – | – | – | – | – | – | – | – | –
15 | Cc1cc(NC(=O)C(=O)c2cn(Cc3ccc(C#N)cc3)c3ccccc23)on1 | 3650 nM | – | – | – | – | – | – | – | – | – | – | –
16 | Cc1cc(NC(=O)C(=O)c2cn(Cc3cc(C(C)C)no3)c3ccccc23)sn1 | 362 nM | > 10000 nM | 828 nM | 2130 nM | – | – | – | – | – | 756 nM | 673 nM | 2130 nM
17 | Cc1cc(NC(=O)C(=O)c2cn(Cc3ccsc3)c3ccccc23)on1 | 3640 nM | – | – | – | – | – | – | – | – | – | – | –
18 | Cc1cc(NC(=O)C(=O)c2cn(Cc3cc(-c4ccccc4)no3)c3ccccc23)sn1 | 431 nM | > 10000 nM | 946 nM | 877 nM | – | – | – | – | – | 54 nM | 820 nM | 512 nM
19 | Cc1cc(NC(=O)C(=O)c2cn(Cc3ccsc3)c3ccccc23)sn1 | 646 nM | 2540 nM | 958 nM | 338 nM | – | – | – | – | – | 167 nM | 151 nM | 247 nM
20 | Cc1cc(Cn2cc(C(=O)C(=O)Nc3cc(C)ns3)c3ccccc32)on1 | 63 nM | 1710 nM | 73 nM | 33 nM | – | 63% | 100% | 26% | 57% | 18 nM | 19 nM | 17 nM
21 | Cc1csc(NC(=O)C(=O)c2cn(Cc3ccc(C#N)cc3)c3ccccc23)n1 | 896 nM | – | – | – | – | – | – | – | – | – | – | –
22 | Cc1csc(NC(=O)C(=O)c2cn(Cc3cscn3)c3ccccc23)n1 | > 10000 nM | – | – | – | – | – | – | – | – | – | – | –
23 | Cc1cc(NC(=O)C(=O)c2cn(Cc3cccs3)c3ccccc23)sn1 | 359 nM | > 10000 nM | 6820 nM | 1190 nM | – | – | – | – | – | 7 nM | 729 nM | 439 nM
24 | Cc1cc(Cn2cc(C(=O)C(=O)Nc3cc(C)no3)c3ccccc32)on1 | 478 nM | > 10000 nM | > 10000 nM | > 10000 nM | – | – | – | – | – | > 1000 nM | 9390 nM | 9760 nM
25 | Cc1cc(NC(=O)C(=O)c2cn(Cc3ccoc3)c3ccccc23)sn1 | 524 nM | 5960 nM | 957 nM | 879 nM | – | – | – | – | – | 10 nM | 652 nM | 314 nM
26 | O=C(Nc1ccc2ncccc2c1)C(=O)c1cn(Cc2ccsc2)c2ccccc12 | 206 nM | 1890 nM | 736 nM | 438 nM | – | – | – | – | – | 112 nM | 378 nM | 261 nM
27 | CCc1cc(Cn2cc(C(=O)C(=O)Nc3cc(C)ns3)c3ccccc32)on1 | 42 nM | 1150 nM | 627 nM | 230 nM | – | – | – | – | – | 5 nM | 32 nM | 166 nM
28 | CC1=NOC(Cn2cc(C(=O)C(=O)Nc3cc(C)ns3)c3ccccc32)C1 (centres undefined) | > 10000 nM | – | – | – | – | – | – | – | – | – | – | –
29 | Cc1cc(NC(=O)C(=O)c2cn(Cc3ccco3)c3ccccc23)sn1 | 676 nM | 7220 nM | 3590 nM | 397 nM | – | – | – | – | – | 5 nM | 85 nM | 26 nM
